This is an account of results in BindingDB's records for doi:10.1016/j.bmcl.2008.10.125 (The University of Queensland, 2008).

The target in this experiment is T1, Fe(3+)-Zn(2+) purple acid phosphatase (Phaseolus vulgaris, UniProt P80366).
T1 sequence (P80366 whole entry): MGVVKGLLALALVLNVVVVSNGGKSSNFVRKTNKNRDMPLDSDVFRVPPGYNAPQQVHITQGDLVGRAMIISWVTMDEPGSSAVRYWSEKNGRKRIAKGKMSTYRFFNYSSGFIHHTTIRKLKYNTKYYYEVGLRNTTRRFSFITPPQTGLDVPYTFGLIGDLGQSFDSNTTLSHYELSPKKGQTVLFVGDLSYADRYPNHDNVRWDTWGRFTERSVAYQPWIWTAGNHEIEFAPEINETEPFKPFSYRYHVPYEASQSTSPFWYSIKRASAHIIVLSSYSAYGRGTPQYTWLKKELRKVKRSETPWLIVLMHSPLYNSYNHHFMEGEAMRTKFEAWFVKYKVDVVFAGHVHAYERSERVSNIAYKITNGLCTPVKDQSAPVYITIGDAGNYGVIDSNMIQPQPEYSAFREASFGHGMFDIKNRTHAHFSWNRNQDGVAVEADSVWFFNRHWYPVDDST
Description: Inhibition of red kidney bean PAP at pH 6.2. An outline of the steps:
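Each enzyme was run at its own pH optimum: red kidney bean PAP at pH 6.2 and pig PAP at pH 4.9. IC50 values were determined experimentally. Separate inhibition constants were derived for binding to the free enzyme and to the enzyme–substrate complex.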
What is called Ki is the dissociation constant of the complex between target and ligand, obtained from inhibition or displacement. The compound `CCCCCCCCCCOC(c1cccc2ccccc12)P(=O)(O)O` (racemic) [(+/-)-decyloxy(naphthalen-1-yl)methylphosphonic acid] registered a Ki of 4 µM.

Consider `CCCCCCOC(c1cccc2ccccc12)P(=O)(O)O` (racemic) [(+/-)-hexyloxy(naphthalen-1-yl)methylphosphonic acid], for which the Ki was found to be 1470 µM.

`CCCCCCCCOC(c1cccc2ccccc12)P(=O)(O)O` (racemic) [(+/-)-naphthalen-1-yl(octyloxy)methylphosphonic acid] returned a Ki of 50 µM.
